Source: PMC4075068 (Bioorganic & medicinal chemistry letters, 2014)

Columns and labels:
tier 1 DMPK panel = assay type: in vitro ADME; conditions: compared with 10b
[1] = predicted hepatic clearance, human; assay type: in vitro ADME
the other mGlus = test: mGlu family selectivity screen, fold-shift of glutamate response; assay type: cell-based; conditions: 10 μM
Outline: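 Fold-shift of glutamate-evoked signaling measured at group I and group III mGlu receptors. Group I receptors read out by calcium response; group III receptors read out by GIRK response.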

mGlu2 = mGlu2 (Rattus norvegicus, UniProt P31421); test: mGlu family selectivity screen, fold-shift of glutamate response; assay type: cell-based; conditions: 10 μM
Chain of mGlu2 (P31421 19-872): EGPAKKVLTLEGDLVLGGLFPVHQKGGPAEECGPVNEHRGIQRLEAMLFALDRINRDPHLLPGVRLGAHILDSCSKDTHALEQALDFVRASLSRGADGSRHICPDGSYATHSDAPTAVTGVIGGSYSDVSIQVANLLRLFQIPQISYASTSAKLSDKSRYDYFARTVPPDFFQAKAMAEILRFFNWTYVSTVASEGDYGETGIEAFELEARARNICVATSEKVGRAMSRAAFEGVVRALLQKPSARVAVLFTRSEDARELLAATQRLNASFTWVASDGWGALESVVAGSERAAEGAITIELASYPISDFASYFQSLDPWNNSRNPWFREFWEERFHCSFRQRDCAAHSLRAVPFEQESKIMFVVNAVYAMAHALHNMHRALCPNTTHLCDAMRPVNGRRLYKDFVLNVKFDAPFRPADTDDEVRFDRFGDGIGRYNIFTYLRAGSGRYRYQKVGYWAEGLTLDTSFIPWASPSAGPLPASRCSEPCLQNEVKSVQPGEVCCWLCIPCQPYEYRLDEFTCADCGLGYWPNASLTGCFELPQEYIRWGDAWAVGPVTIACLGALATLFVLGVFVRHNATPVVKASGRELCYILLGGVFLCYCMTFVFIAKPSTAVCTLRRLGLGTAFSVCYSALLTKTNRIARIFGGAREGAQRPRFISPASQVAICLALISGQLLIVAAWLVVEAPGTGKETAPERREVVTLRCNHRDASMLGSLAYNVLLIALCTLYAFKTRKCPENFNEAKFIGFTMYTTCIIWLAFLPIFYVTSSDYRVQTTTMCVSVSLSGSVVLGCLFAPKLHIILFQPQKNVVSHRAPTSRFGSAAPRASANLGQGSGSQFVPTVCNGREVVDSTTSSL

rat mGlu2 = rat mGlu2 (Rattus norvegicus, UniProt P31421); assay type: cell-based
Chain of rat mGlu2 (P31421 19-872): as above
Outline: (§1)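 Kinetic plate-based calcium fluorescence readout in cells expressing mGlu2 or mGlu3. For IC50, the test compound was titrated from 1 nM upward against an EC76 of glutamate at mGlu2 or an EC87 at mGlu3. For mechanism, the test compound was held at several fixed concentrations while glutamate was titrated from 1 nM upward, and shifts in the glutamate curve were assessed. Three independent experiments.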

mGlu3 = mGlu3 (Rattus norvegicus, UniProt P31422); test: mGlu family selectivity screen, fold-shift of glutamate response; assay type: cell-based; conditions: 10 μM
Chain of mGlu3 (P31422 23-879): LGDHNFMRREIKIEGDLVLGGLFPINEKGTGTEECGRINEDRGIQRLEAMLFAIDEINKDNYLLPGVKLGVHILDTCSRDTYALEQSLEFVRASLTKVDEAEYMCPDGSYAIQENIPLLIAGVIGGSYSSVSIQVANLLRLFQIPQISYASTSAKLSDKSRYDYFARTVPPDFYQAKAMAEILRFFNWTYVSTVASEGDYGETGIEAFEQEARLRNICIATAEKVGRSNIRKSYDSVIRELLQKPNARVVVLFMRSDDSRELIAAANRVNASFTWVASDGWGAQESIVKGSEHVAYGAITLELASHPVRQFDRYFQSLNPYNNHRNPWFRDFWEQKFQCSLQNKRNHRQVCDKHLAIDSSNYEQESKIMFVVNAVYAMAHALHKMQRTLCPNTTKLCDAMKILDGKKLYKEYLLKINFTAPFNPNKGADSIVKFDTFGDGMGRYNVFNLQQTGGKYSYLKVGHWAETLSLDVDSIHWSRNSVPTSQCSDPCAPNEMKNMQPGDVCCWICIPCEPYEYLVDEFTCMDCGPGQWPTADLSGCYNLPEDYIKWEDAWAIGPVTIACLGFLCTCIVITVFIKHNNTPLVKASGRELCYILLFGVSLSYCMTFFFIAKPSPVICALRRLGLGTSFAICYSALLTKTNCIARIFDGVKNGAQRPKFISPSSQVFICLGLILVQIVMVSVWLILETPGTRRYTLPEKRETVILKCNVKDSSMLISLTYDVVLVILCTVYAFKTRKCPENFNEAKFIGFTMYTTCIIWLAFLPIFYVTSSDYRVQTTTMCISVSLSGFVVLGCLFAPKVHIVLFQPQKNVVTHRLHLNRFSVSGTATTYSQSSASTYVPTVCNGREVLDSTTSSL

rat mGlu3 = rat mGlu3 (Rattus norvegicus, UniProt P31422); assay type: cell-based
Chain of rat mGlu3 (P31422 23-879): as above
Outline: as §1

[2] = predicted hepatic clearance, rat; assay type: in vitro ADME
[3] = fixed concentrations against glutamate 1 nM – 30 μM

Row | DMPK properties (tier 1 DMPK panel) | predicted clearance CLhep, human [1] [mL/min/kg] | increase in potency at mGlu2 compared to 7d (rat mGlu2) [fold] | mechanism of action at mGlu2 (progressive fold-shift of glutamate response) (rat mGlu2; [3]) | increase in potency at mGlu3 compared to 7d (rat mGlu3) | mechanism of action at mGlu3 (progressive fold-shift of glutamate response) (rat mGlu3; [3]) | predicted clearance CLhep, rat [2] [mL/min/kg] | SMILES | effect on responses of the other mGlus to glutamate (the other mGlus) | effect on glutamate response at mGlu2 (mGlu2) | effect on glutamate response at mGlu3 (mGlu3)
1 | similarly poor DMPK properties |  |  |  |  |  |  | Cn1c(=O)c2ccc(-c3cccnc3)cc2n2nc(-c3ccc(F)cc3)cc12 [7ab] |  |  | 
2 |  | 18.7 | ~3.5 | acting as a NAM | over 2 fold | acting as a NAM | 54.7 | Cn1c(=O)c2ccc(-c3cncnc3)cc2n2nc(-c3ccccc3)cc12 [10b, 4-methyl-2-phenyl-8-(pyrimidin-5-yl)pyrazolo[1,5-a]quinazolin-5(4H)-one] | did not alter the responses | completely blocked the glutamate response | completely blocked the glutamate response
